As usually defined, the pIC50 is the negative decadic logarithm of the IC50, by convention in mol/L. In general, pEC50 refers to the negative decadic logarithm of the EC50, by convention in mol/L. As a reminder, the GI50 is the concentration that inhibits growth by half.

The values below come from ChEMBL document CHEMBL1137639, “Novel small-molecule inhibitors of transmissible gastroenteritis virus” (Antimicrob Agents Chemother, 2007).

pEC50, pIC50: −log10 of the molar value. The source made the active and inactive calls. The rule behind the calls is not given here. A value given as a limit tells only on which side of the number the result lay.

For data set [1], the target named is Replicase polyprotein 1ab (Severe acute respiratory syndrome-related coronavirus, UniProt P0C6X7). Put plainly: Inhibition of SARS Coronavirus 3C-like protease expressed in Escherichia coli.
The nature of data set [2]: Inhibition of Transmissible gastroenteritis virus TFI recombinant GST-tagged 3C-like protease expressed in Escherichia coli BL21 (DE3). The essentials:
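The TGEV strain TFI 3CLpro was expressed in E. coli BL21(DE3) as a GST fusion, purified on glutathione resin, and had the tag cleaved with PreScission protease. IC50 came from at least eight concentrations.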

Data set [3] deals with Transmissible gastroenteritis virus. As to the kind of experiment: Antiviral activity against Transmissible gastroenteritis virus TFI infected in swine testicle cells assessed as inhibition of S and N protein expression treated 2 hrs before infection measured after 6 hrs post infection by indirect immunofluorescent assay. It is filed as functional, organism-based. Particulars: Alphacoronavirus 1, TFI. In short, it runs like this:
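ST cells, with or without a 2-h compound pretreatment, infected with TGEV at MOI 10. At 6 h they were fixed in 80% acetone and stained with mAbs to S and N protein, then FITC anti-mouse Ig for 60 min at room temperature. Fluorescence was read at ex 485/em 535 nm. Eight concentrations were tested, and EC50 was taken from dose-response curves.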

Data set [4] is described as follows: Cytotoxicity against swine testicle cells after 18 hrs. In kind it is cell-based, Sus scrofa. Particulars: pig. The essentials:
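ST cells in MEM with 10% fetal bovine serum were exposed to eight concentrations of compound for 18 h. GI50 was derived from the dose-response curves.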

The subject of data set [5] is Transmissible gastroenteritis virus. Put plainly: Antiviral activity against Transmissible gastroenteritis virus TFI infected in swine testicle cells assessed as reduction of N protein expression after 6 hrs post infection by Western blot analysis. It is filed as functional, organism-based. In short, it runs like this: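 TGEV-infected ST cells were treated with compound at 0.3 to 10 µM. Lysates with equal total protein were separated by SDS-PAGE, transferred to nitrocellulose, probed with anti-TGEV N protein antibody, and detected by enhanced chemiluminescence. Three independent experiments were run.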
(In general: A western blot detects proteins with antibodies after separation by electrophoresis.)

Data set [6] has the same test system. Put plainly: Antiviral activity against Transmissible gastroenteritis virus TFI infected in swine testicle cells assessed as reduction of N protein mRNA level at 1 uM after 6 hrs post infection by RT-PCR. It is filed as functional. The arrangement: scale not given: the % may be the effect or the level left. The essentials: (§1)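 Viral RNA was extracted from lysates of TGEV-infected ST cells for SYBR green real-time RT-PCR, with primers for TGEV N protein or 3CLpro. Cycling was 50°C 2 min and 95°C 10 min, then 40 cycles of 95°C 15 s and 60°C 1 min. Levels were normalized to β-actin by the comparative CT method, with CT measured at least in triplicate.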

For data set [7] the test system is unchanged. Put plainly: Antiviral activity against Transmissible gastroenteritis virus TFI infected in swine testicle cells assessed as reduction of N protein mRNA level at 5 uM after 6 hrs post infection by RT-PCR. It is filed as functional. Details: scale not given: the % may be the effect or the level left. The essentials: as §1
Data set [8] has the same test system. Put plainly: Antiviral activity against Transmissible gastroenteritis virus TFI infected in swine testicle cells assessed as reduction of N protein mRNA level at 10 uM after 6 hrs post infection after 6 hrs post infection by RT-PCR. It is filed as functional. The arrangement: scale not given: the % may be the effect or the level left. The essentials: as §1

For data set [9] the test system is unchanged. As to the kind of experiment: Antiviral activity against Transmissible gastroenteritis virus TFI infected in swine testicle cells assessed as reduction of 3CL protease mRNA level at 1 uM after 6 hrs post infection by RT-PCR. It is filed as functional. The arrangement: scale not given: the % may be the effect or the level left. In short, it runs like this:
as §1

For data set [10] the test system is unchanged. Put plainly: Antiviral activity against Transmissible gastroenteritis virus TFI infected in swine testicle cells assessed as reduction of 3CL protease mRNA level at 5 uM after 6 hrs post infection by RT-PCR. It is filed as functional. The arrangement: scale not given: the % may be the effect or the level left. The essentials: as §1
Data set [11] has the same test system. Put plainly: Antiviral activity against Transmissible gastroenteritis virus TFI infected in swine testicle cells assessed as reduction of 3CL protease mRNA level at 10 uM after 6 hrs post infection by RT-PCR. It is filed as functional. Details: scale not given: the % may be the effect or the level left. In short, it runs like this: as §1
Data set [12] has the same test system. As to the kind of experiment: Antiviral activity against Transmissible gastroenteritis virus TFI infected in swine testicle cells assessed as reduction of N protein mRNA level after 6 hrs post infection by RT-PCR. It is filed as functional, organism-based. The essentials:
as §1

Data set [13] shares this test system. Put plainly: Antiviral activity against Transmissible gastroenteritis virus TFI infected in swine testicle cells assessed as reduction of 3CL protease mRNA level after 6 hrs post infection by RT-PCR. In kind it is functional, organism-based. The essentials: as §1
Data set [14] shares this test system. As to the kind of experiment: Antiviral activity against Transmissible gastroenteritis virus TFI infected in swine testicle cells assessed as protection against virus-induced caspase 3 activation at 5 uM after 14 hrs post infection. In kind it is functional, organism-based. In short, it runs like this: (§2)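 TGEV-infected ST cells were treated with compound at 5 µM, and caspase activation was examined at 14 and 18 hpi. Lysates with equal total protein were run on SDS-PAGE and transferred to nitrocellulose. Blots were probed with anti-caspase-3 (β-actin antibody also used) and detected by enhanced chemiluminescence.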

The test system is the same in data set [15]. Put plainly: Antiviral activity against Transmissible gastroenteritis virus TFI infected in swine testicle cells assessed as protection against virus-induced caspase 3 activation at 5 uM after 18 hrs post infection. In kind it is functional, organism-based. The essentials:
as §2

Data set [16] has the same test system. As to the kind of experiment: Antiviral activity against Transmissible gastroenteritis virus TFI infected in swine testicle cells assessed as protection against virus-induced cytopathic effect at 5 uM after 18 hrs post infection. It is filed as functional, organism-based. The essentials:
(§3)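 ST cell monolayers were inoculated with TGEV at MOI 5 and kept at 37°C under 5% CO2. Treatments were 5 µM compound, caspase inhibitor ZVAD-fmk at 100 µM as positive control, or 1% DMSO vehicle. At 18–24 hpi CPE was scored by microscopy as cell rounding, enlargement, syncytia and detachment. Two independent experiments were run.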
(Protection from cytopathic effect is a common read-out in antiviral testing.)

Data set [17] shares this test system. Put plainly: Antiviral activity against Transmissible gastroenteritis virus TFI infected in swine testicle cells assessed as protection against virus-induced cytopathic effect at 100 uM after 18 hrs post infection. It is filed as functional, organism-based. The essentials:
as §3

Data set [18] has the same test system. Put plainly: Antiviral activity against Transmissible gastroenteritis virus TFI infected in swine testicle cells assessed as protection against virus-induced cytopathic effect at 5 uM after 24 hrs post infection. It is filed as functional, organism-based. The essentials: as §3
Data set [19] has the same test system. As to the kind of experiment: Antiviral activity against Transmissible gastroenteritis virus TFI infected in swine testicle cells assessed as protection against virus-induced cytopathic effect at 100 uM after 24 hrs post infection. It is filed as functional, organism-based.

For the molecule `CCC(=C\c1sc2c3ccccc3ccc2[n+]1CC)/C=C1/Sc2cc(C)c(C)cc2N1CC`, the pIC50 was 5.27 in data set [1] and 5.10 in [2]. Further, in [3], the pEC50 was 5.68. The GI50 at 18 h in [4] was 21.3 µM. Moreover, the Activity result in data set [5] was “Dose-dependent effect”; in data set [6], 2.6%; in [7], 1.3%; in data set [8] it was 1.1%; in data set [9], 1.4%; in [10], 0.5%. For the same molecule, the Activity was 0.3% in data set [11], “Dose-dependent effect” in data set [12] and “Dose-dependent effect” in data set [13]. Also, the result in data set [14], in data set [15], in data set [16], in [17], in [18] and in data set [19] was Active.
Consider `CCN1/C(=C\C=c2/s/c(=C\c3sc4ccccc4[n+]3CC)n(CC)c2=O)Sc2ccccc21`, for which the pIC50 is 5.00 in data set [1] and 5.66 in [2]. For the same molecule, in data set [3], the pEC50 was 4.76. In data set [4], the GI50 at 18 h is > 50 µM. In addition, the result in data set [14] and in data set [15] was inactive.
Take `C(/C1=C2Sc3ccccc3N2CC1)=C1\CC[n+]2c1sc1ccccc12`: the values for the pIC50 in [1] and in [2] were 4.98 and 5.66, respectively. For the same molecule, the pEC50 in [3] is < 4.52. Besides, in data set [4], the GI50 at 18 h is > 50 µM. In addition, the outcome in [14] and in data set [15] was inactive.
Take `CCN1/C(=C\C=C\C2=CC(=C/c3sc4ccccc4[n+]3CC)/CC(C)C2)Sc2ccccc21` (configuration not stated): the figures for the pIC50 in data set [1] and in data set [2] were 5.70 and 4.92, respectively. For the same molecule, the negative logarithm of the EC50 (pEC50) in [3] is 5.21. Further, the GI50 at 18 h in data set [4] is > 50 µM. The Activity entry was “Dose-dependent effect” in [5]; 13.7% in data set [6]; 2.1% in data set [7]; 1.4% in data set [8]; 20.8% in [9]; 2.3% in [10]. The Activity was 1.4% in [11], “Dose-dependent effect” in data set [12] and “Dose-dependent effect” in [13]. Besides, the result in [14], in [15], in data set [16], in [17], in [18] and in [19] was Active.
`CCC(/C=C1\Sc2cc(/C=C/c3ccccc3)ccc2N1CC)=C\c1sc2cc(C)c(C)cc2[n+]1CC` had a pIC50 in data set [1] of 5.18. Further, in [4], the GI50 at 18 h is > 50 µM.
With `CCC(=C\c1sc2cc(C)c(C)cc2[n+]1CC)/C=C1/Sc2cc(/C=C/c3ccccc3)ccc2N1CC`, in data set [3], the negative logarithm of the EC50 (pEC50) was 5.74. In addition, the result in [14], in data set [15], in [16], in data set [17], in data set [18] and in data set [19] was Active.
`CCN1/C(=C\C(=C/c2sc3ccccc3[n+]2CCCS(=O)(=O)[O-])OC)Sc2ccc(OC)cc21`: the values for the pIC50 in data set [1] and in data set [2] were 5.14 and 5.48, respectively. The pEC50 in data set [3] was 5.52. This molecule registered a GI50 at 18 h in [4] of 13.1 µM. For the same molecule, the result in data set [14], in [15], in [16], in [17], in data set [18] and in data set [19] was Active.
Turning to `CCN1C(c2ccccc2)=C(c2ccccc2)S/C1=C/C=C/c1sc2c3ccccc3ccc2[n+]1CC.[Cl-]`, the pIC50 in data set [1] is 5.42; in [2] it was 5.31. For the same molecule, the pEC50 in data set [3] is 5.35. This molecule also returned a GI50 at 18 h in data set [4] of 18.1 µM. In addition, the Activity result in data set [5] was “Dose-dependent effect”; in [6], 59.6%; in [7], 3%; in data set [8], 0.4%; in data set [9], 39.9%; in [10], 1.2%. Further, in data set [11], the Activity is given as 0.2%. Besides, the result in [14], in data set [15], in data set [16], in data set [17], in [18] and in data set [19] was Active.
With `CCN1/C(=C\C=C\c2sc3ccc(-c4nc5ccccc5s4)cc3[n+]2CC)Sc2ccc(-c3nc4ccccc4s3)cc21`, the figures for the pIC50 in data set [1] and in [2] were 5.60 and 5.68, respectively. In addition, in data set [3], the pEC50 was < 4.52. Moreover, the GI50 at 18 h in data set [4] was > 50 µM. For the same molecule, the result in [14] and in data set [15] was inactive.
